Reference: ChEMBL document CHEMBL1133102, “Novel inhibitors of nucleoside triphosphate diphosphohydrolases: chemical synthesis and biochemical and pharmacological characterizations” (J Med Chem, 2000)

B1: Ectonucleoside triphosphate diphosphohydrolase 1 (Bos taurus), O18956 (protein)
chain: MEDRRESELKVFCSKNILSILGFSCIIAVIALLALGLTQNKALPENVKFGIVLDAGSSHTSLYIYRWPAEKENDTGVVTQIEESNVKGPGISGFAKKVNEINVYLTACMERAQKVIPSIQHMETPVYLGATAGMRLLRMENKQMADKILAAVASSISEYPFDFQGARIISGQEEGAYGWITVNYLLGKFTQKLSWFNLKPSKDDTQETYGALDLGGASTQITFVPQNETTESPNNNLYFRLYGKNYSVYTHSFLCYGKDQALLQKLALGLQGTNGIIHEPCFHSRYMRKIKMSVLNEGFCTKRHELNSSFYPLVDIEIRGAGNFQRCRQSIIQLFNTSYCPYSSCSFNGVFLPPLHGQFGAFSAFYYVMEFLNLTSEESVSVEQLTEKLEEFCAQRWEEVQKNFGEVKEKYLSEYCFSGTYILVLLLNGYHFTAESWKNIHFMNKVRSTDVGWTLGYMLNLTNKIPAEEPMSPPLPHSTYVFLMVLFSLILLAVIIVGIVVFHKPSYFWKDMV

Key:
Format in all cases: tissue-based
[1] = target: T1, Ectonucleoside triphosphate diphosphohydrolase 1 (Bos taurus, UniProt O18956); assay: (§1) Tested for inhibition of Nucleoside Triphosphate Diphosphohydrolase (NTPDase) from bovine spleen.
T1 sequence (O18956 whole entry): B1 chain
Outline: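 Bovine spleen particulate fraction. Medium: 8 mM CaCl2, 5 mM tetramisole, 50 mM Tris, 50 mM imidazole, pH 7.6, 37 °C. Started with 1.9 μg enzyme, stopped after 7 min; Pi release read by malachite green. Triplicate.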

[2] = compound: CCSc1nc2c(N)ncnc2n1[C@@H]1O[C@H](COP(=O)(O)OP(=O)(O)OP(=O)(O)O)[C@@H](O)[C@H]1O; assay: as §1
Outline: (§2)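 Bovine spleen particulate fraction. […] Medium: 8 mM CaCl2, 5 mM tetramisole, 50 mM Tris, 50 mM imidazole, pH 7.6, 37 °C. Started with 1.9 μg enzyme, stopped after 7 min; Pi release read by malachite green. Triplicate.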

[3] = compound: CCCCSc1nc(N)c2ncn(C3O[C@H](COP(=O)(O)OP(=O)(O)O)[C@@H](O)[C@H]3O)c2n1; assay: as §1; outline: as §2
[4] = compound: CCCCOc1nc(N)c2ncn([C@@H]3O[C@H](COP(=O)(O)OP(=O)(O)OP(=O)(O)O)[C@@H](O)[C@H]3O)c2n1; assay: as §1; outline: as §2
[5] = compound: CCCCNc1nc2c(N)ncnc2n1[C@@H]1O[C@H](COP(=O)(O)OP(=O)(O)OP(=O)(O)O)[C@@H](O)[C@H]1O; assay: as §1; outline: as §2
[6] = compound: Nc1ncnc2c1ncn2[C@@H]1O[C@H](COP(=O)(O)OP(=O)(O)OP(=O)(O)O)[C@@H](O)[C@H]1O; assay: as §1; outline: as §2
[7] = compound: Nc1ncnc2c1nc(Br)n2C1O[C@H](COP(=O)(O)OP(=O)(O)OP(=O)(O)O)[C@@H](O)[C@H]1O; assay: as §1; outline: as §2
[8] = compound: CCCCOc1nc2c(N)ncnc2n1[C@@H]1O[C@H](COP(=O)(O)OP(=O)(O)OP(=O)(O)O)[C@@H](O)[C@H]1O; assay: as §1; outline: as §2
[9] = compound: CCCCNc1nc(N)c2ncn([C@@H]3O[C@H](COP(=O)(O)OP(=O)(O)OP(=O)(O)O)[C@@H](O)[C@H]3O)c2n1; assay: as §1; outline: as §2
[10] = compound: CCCCSc1nc(N)c2ncn([C@@H]3O[C@H](COP(=O)(O)OP(=O)(O)OP(=O)(O)O)[C@@H](O)[C@H]3O)c2n1; assay: as §1; outline: as §2
[11] = compound: Nc1ncnc2c1ncn2[C@@H]1O[C@H](COP(=O)(O)OP(=O)(O)O)[C@@H](O)[C@H]1O; assay: as §1; outline: as §2

Molecule | Ki [1] | Km [2] | Km [3] | Km [4] | Km [5] | Km [6] | Km [7] | Km [8] | Km [9] | Km [10] | Km [11]
Nc1ncnc2c1nc(SC1CCCCCC1)n2C1O[C@H](COP(=O)(O)OP(=O)(O)OP(=O)(O)O)[C@@H](O)[C@H]1O (stereo partly specified) | 31 µM | – | – | – | – | – | – | – | – | – | –
B1 | – | 12 µM | 63 µM | 28 µM | 20 µM | 18 µM | 22 µM | 26 µM | 32 µM | 36 µM | 33 µM
